# Where two headings read alike, the source gives them in different places.
# How the values were obtained:
# [1] = assay type: in vivo, human (Chinese male healthy subjects); details: mean ± SD, n = 23; for Tmax / T½ (half-life of elimination): single i.m. injection
# [2] = Stability of the analytes in human plasma at QC levels; assay type: in vitro ADME; details: n = 5; for Short-term Dev. (%) / Short-term MCM ± SD: 6 h, r.t.; for Short-term Dev. (%) / Short-term MCM ± SD / Long-term Dev. (%) / Long-term MCM ± SD / Freeze–thaw Dev. (%) / Freeze–thaw MCM ± SD: human plasma; for Long-term Dev. (%) / Long-term MCM ± SD: 40 days; for Long-term Dev. (%) / Long-term MCM ± SD / Freeze–thaw Dev. (%) / Freeze–thaw MCM ± SD: −40 °C; for The autosampler Dev. (24h, %) / The autosampler MCM ± SD (24h) / The autosampler Dev. (48h, %) / The autosampler MCM ± SD (48h): autosampler r.t.; for Freeze–thaw Dev. (%) / Freeze–thaw MCM ± SD: four cycles
# Procedure, shortened: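 QC plasma made by spiking working solution into drug-free human plasma (1:9); the phosphate ester is pre-stabilised with 2M sodium cacodylate and 50% KF. Freeze-thaw: frozen at −40 °C for 24 h, thawed at 25 °C. Short-term: 6 h at room temperature. Long-term: −40 °C for 40 days. Quantified by UPLC-MS/MS against 1/x-weighted analyte/IS peak-area-ratio calibration curves.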
# [3] = reported; cited from earlier work
smiles,measurement,setting,value
"CCC(=O)O[C@]1(C(=O)CO)[C@@H](C)C[C@H]2[C@@H]3CCC4=CC(=O)C=C[C@]4(C)[C@@]3(F)[C@@H](O)C[C@@]21C [B17P, betamethasone 17-monopropionate]",AUC0–∞,[1]; Reference formulation,281.7 ± 91.50 × 10^−9 mol·dm^−3·h^−1
same,Tmax,[1]; Reference formulation,17.74 ± 13.04 h
same,T½ (half-life of elimination),[1]; Reference formulation,106.6 ± 35.93 h
same,AUC0–∞,[1]; Test formulation,305.4 ± 108.1 × 10^−9 mol·dm^−3·h^−1
same,Tmax,[1]; Test formulation,19.83 ± 12.27 h
same,T½ (half-life of elimination),[1]; Test formulation,101.3 ± 39.43 h
same,AUC0–t,"[1]; Test formulation, t = 4 h (BDP), 120 h (BOH), 360 h (B17P)",259.2 ± 89.1 × 10^−9 mol·dm^−3·h^−1
same,Short-term Dev. (%),[2]; high QC,−8.39%
same,Short-term MCM ± SD,[2]; high QC,3.435 ± 0.353 × 10^−9 mol·dm^−3
same,Long-term Dev. (%),[2]; high QC,10.5%
same,Long-term MCM ± SD,[2]; high QC,4.185 ± 0.616 × 10^−9 mol·dm^−3
same,"The autosampler Dev. (24h, %)",[2]; high QC,−12.14%
same,The autosampler MCM ± SD (24h),[2]; high QC,3.295 ± 0.304 × 10^−9 mol·dm^−3
same,"The autosampler Dev. (48h, %)",[2]; high QC,−4.7%
same,The autosampler MCM ± SD (48h),[2]; high QC,3.574 ± 0.531 × 10^−9 mol·dm^−3
same,Freeze–thaw Dev. (%),[2]; high QC,2.2%
same,Freeze–thaw MCM ± SD,[2]; high QC,3.832 ± 0.330 × 10^−9 mol·dm^−3
same,Short-term Dev. (%),[2]; low QC,9.09%
same,Short-term MCM ± SD,[2]; low QC,0.214 ± 0.020 × 10^−9 mol·dm^−3
same,Long-term Dev. (%),[2]; low QC,4.54%
same,Long-term MCM ± SD,[2]; low QC,0.205 ± 0.027 × 10^−9 mol·dm^−3
same,"The autosampler Dev. (24h, %)",[2]; low QC,5.68%
same,The autosampler MCM ± SD (24h),[2]; low QC,0.208 ± 0.022 × 10^−9 mol·dm^−3
same,"The autosampler Dev. (48h, %)",[2]; low QC,−5.68%
same,The autosampler MCM ± SD (48h),[2]; low QC,0.185 ± 0.025 × 10^−9 mol·dm^−3
same,Freeze–thaw Dev. (%),[2]; low QC,12.5%
same,Freeze–thaw MCM ± SD,[2]; low QC,0.221 ± 0.335 × 10^−9 mol·dm^−3
same,Short-term Dev. (%),[2]; middle QC,2.08%
same,Short-term MCM ± SD,[2]; middle QC,1.196 ± 0.112 × 10^−9 mol·dm^−3
same,Long-term Dev. (%),[2]; middle QC,5.91%
same,Long-term MCM ± SD,[2]; middle QC,1.241 ± 0.129 × 10^−9 mol·dm^−3
same,"The autosampler Dev. (24h, %)",[2]; middle QC,7.80%
same,The autosampler MCM ± SD (24h),[2]; middle QC,1.266 ± 0.094 × 10^−9 mol·dm^−3
same,"The autosampler Dev. (48h, %)",[2]; middle QC,−5.02%
same,The autosampler MCM ± SD (48h),[2]; middle QC,1.114 ± 0.129 × 10^−9 mol·dm^−3
same,Freeze–thaw Dev. (%),[2]; middle QC,6.62%
same,Freeze–thaw MCM ± SD,[2]; middle QC,1.250 ± 0.112 × 10^−9 mol·dm^−3
same,elimination half-life time,[3],80.8 h

# Reference: article PMC5042352 (Analytical methods : advancing methods and applications, 2016)
